# Where two headings read alike, the source gives them in different places.
# Assays:
# [1] = system: Ub-(5)KDPGA(15) and PGA(15)-Ub substrates; experiment: Reaction rates of M. mazei Connectase at different temperatures; type: biochemical
# Method in brief: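 His6-Ub-(5)KDPGA(15) and PGA(15)-Ub-His6, each 6.25 µM, incubated with M. mazei Connectase-His6 at 400× lower concentration, at 25 °C, 37 °C or 50 °C. Buffer: 50 mM acetate/MES/Hepes, 150 mM NaCl, 50 mM KCl, 5 mM TCEP, pH 7.0. Time points were stopped with 2% SDS and run on Coomassie-stained 12% gels. Bands were quantified to give rates.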
# [2] = system: ubiquitin ligation substrates (Ub-(5)KDPGA(15)/PGA(15)-Ub; Ub-[…]/GGG-Ub); type: biochemical
# LPETG and GGG substrates = conditions: cited from earlier work
# M. mazei Connectase = experiment: Time course of the Connectase reaction with one primary substrate; type: biochemical; conditions: 0.9 µM M. mazei Connectase, 3.7 µM Ub-(5)KDPGA(10), 37 °C
# Method in brief: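 M. mazei Connectase-His6 incubated with His6-Ub-(5)KDPGA(10) primary substrate only, no secondary substrate. Buffer: 50 mM acetate/MES/Hepes, 150 mM NaCl, 50 mM KCl, 5 mM TCEP, pH 7.0. Time points were stopped with 2% SDS and run on Coomassie-stained 12% gels.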
molecule,measurement,setting,value
"M. mazei Connectase: sequence-specific protein ligase, monomeric homolog of 20S proteasome subunits from Methanosarcina mazei (protein, left off: Strep, C-terminal, kept) MTLVIAFIGKNGAVMAGDMREITFEGEKPDREKLEKELYSGSIVTDEEMQKKAEEFGVKITVADCKEKVSERNGVLVGEVSSAEGGVVKKRRLYASAGNFAIAELINTEMTLTSQGKGSNFIAFGNEFTKQVANKCFKDNWTKKSNLQDAVKILILCMETVARKTASVSKQFMIVQTASNADVLKVVEKDRNC",temperature of maximum activity,[1],50 °C
same,ligase activity of Connectase relative to optimized SrtA5*,"[2]; 100 µM substrates each, Connectase 50 °C, Sortase 37 °C",> 40 x
same,ligation yield,"[2]; protein-protein ligation of two ubiquitin molecules, equimolar substrates",~50%
"SrtA: S. aureus Sortase A without membrane anchor, reference ligase (protein) MRGSHHHHHHGSQAKPQIPKDKSKVAGYIEIPDADIKEPVYPGPATPEQLNRGVSFAEENESLDDQNISIAGHTFIDRPNYQFTNLKAAKKGSMVYFKVGNETRKYKMTSIRDVKPTDVEVLDEQKGKDKQLTLITCDDYNEKTGVWEKRKIFVATEVK",kcat Ligation/kcat Hydrolysis,LPETG and GGG substrates,≈ 3.3
SrtA5*: evolved SrtA pentamutant with significantly increased activity (protein) MQAKPQIPKDKSKVAGYIEIPDADIKEPVYPGPATREQLNRGVSFAEENESLDDQNISIAGHTFIDRPNYQFTNLKAAKKGSMVYFKVGNETRKYKMTSIRNVKPTAVEVLDEQKGKDKQLTLITCDDYNEETGVWETRKIFVATEVKLEHHHHHH,Km,LPETG and GGG substrates; read-out: KM GGG,4700 µM
same,Km,LPETG and GGG substrates; read-out: KM LPETG,170 µM
same,ligase activity of SrtA5* compared with SrtA,"[2]; Ub-GGSLPETGGG and GGG-Ub substrates, 37 °C",~100 x
Ub-(5)KDPGA(10): C. subterraneum ubiquitin fused C-terminally to M. mazei MtrA residues 148 to 167 (protein) MHHHHHHGSMKIKIVPAVGGGSPLELEVAPNATVGAVRTKVCAMKKLPPDTTRLTYKGRALKDTETLESLGVADGDKFVLITRTVGGRELASKDPGAFDADPLVVEI,fraction of substrate modified (conjugate with Connectase) at any time,M. mazei Connectase,~7%
